According to publication PMC5573263 (Journal of medicinal chemistry, 2016):

Experiments:
[1] = Mouse liver microsome assay; format: in vitro ADME; details: for metabolism of the C-4 carboxanilide aromatic ring: microsomal metabolism studies, in words; for CLint scaled at 0.08 uM: female, CD-1, mouse, liver microsomes, pH 7.4
Outline: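 Pooled female CD-1 mouse liver microsomes in 0.1 M potassium phosphate (pH 7.4) with EDTA. Test compound (0.08 uM final) incubated with NADPH-regenerating system at 37 °C, shaken, in triplicate. At 0, 0.5, 1, 2 and 4 h, quenched with cold methanol containing 2 μM caffeine internal standard; UPLC-MS. Half-life from the decay slope; CLint scaled with 0.5 mg/mL protein, 45 mg microsome/g liver and 52 g liver/kg.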

[2] = Dose related exposure in the rat; format: in vivo; details: data not shown
Ames' assay = format: cell-based

CLint scaled at 0.08 uM [1]	SMILES	further results
	COc1ccc(NC(=O)[C@H]2c3ccccc3C(=O)N(CC(C)C)[C@@H]2c2cccs2)cc1Cl (racemic) [10b]	metabolism of the C-4 carboxanilide aromatic ring [1]: readily demethylated
11.7 L/h/kg	CC(C)CN1C(=O)c2ccccc2[C@H](C(=O)Nc2cccc(C#N)c2)[C@H]1c1cccs1 (racemic) [10d]	metabolism of the C-4 carboxanilide aromatic ring [1]: hydroxylated
2.68 L/h/kg	CC(C)CN1C(=O)c2ccccc2[C@H](C(=O)Nc2ccc(F)c(C#N)c2)[C@H]1c1ccc(C#N)s1 (racemic) [11l]	
9.72 L/h/kg	CC(C)CN1C(=O)c2ccccc2[C@H](C(=O)Nc2ccc(F)c(C#N)c2)[C@H]1c1cn[nH]c1 (racemic) [11t]	
< 0.81 L/h/kg	N#Cc1cc(NC(=O)[C@H]2c3ccccc3C(=O)N(CC(F)(F)F)[C@@H]2c2cn[nH]c2)ccc1F (relative stereo) [13h, (3S*,4S*)-N-(3-Cyano-4-fluorophenyl)-1-oxo-3-(1H-pyrazol-4-yl)-2-(2,2,2-trifluoroethyl)-1,2,3,4-tetrahydroisoquinoline-4-carboxamide]	
1.99 L/h/kg	N#Cc1cc(NC(=O)[C@H]2c3ccccc3C(=O)N(CC(F)(F)F)[C@@H]2c2cccnc2)ccc1F (relative stereo) [13i, (3S*,4S*)-N-(3-Cyano-4-fluorophenyl)-1-oxo-3-(pyridin-3-yl)-2-(2,2,2-trifluoroethyl)-1,2,3,4-tetrahydroisoquinoline-4-carboxamide]	dose related exposure [2]: excellent dose related exposure
	N#Cc1cc(N)ccc1F [3-cyano-4-fluoroaniline]	Ames' assay result (Ames' assay): negative
